We go through 5 compounds from ChEMBL document CHEMBL1133855 (Bioorg Med Chem Lett, 2001).

The target of one test is T1, Adenosine receptor A1 (Homo sapiens, UniProt P30542).
T1 sequence (P30542 whole entry): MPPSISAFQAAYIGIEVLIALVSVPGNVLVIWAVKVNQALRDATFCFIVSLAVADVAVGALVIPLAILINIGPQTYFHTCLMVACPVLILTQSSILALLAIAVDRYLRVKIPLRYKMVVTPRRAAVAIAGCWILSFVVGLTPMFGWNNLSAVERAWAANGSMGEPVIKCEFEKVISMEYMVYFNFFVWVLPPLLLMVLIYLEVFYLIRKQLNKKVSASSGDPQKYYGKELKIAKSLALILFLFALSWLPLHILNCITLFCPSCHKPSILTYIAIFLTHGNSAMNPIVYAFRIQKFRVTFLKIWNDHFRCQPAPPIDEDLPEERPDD
As to the kind of experiment: Affinity for Adenosine A1 receptor by displacement of [3H]DPCPX from human cerebral cortex. The test is classed as tissue-based. A digest of the protocol: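 Membranes from human cerebral cortex; competition against [3H]DPCPX. IC50 fitted by non-linear least squares and converted to Ki via Cheng–Prusoff; means ± SE of three experiments.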

The next test addresses Adenosine receptor A2a (Homo sapiens, UniProt P29274). Kind of test: Affinity for A2a receptor by displacement of [3H]-CGS- 21680 from human striatum. (In general: Loss of bound radioactivity is the signal in a displacement assay; it reports binding, not function.)
For a further test, the target named is T2, Adenosine receptor A3 (Homo sapiens, UniProt P0DMS8).
T2 sequence (P0DMS8 whole entry): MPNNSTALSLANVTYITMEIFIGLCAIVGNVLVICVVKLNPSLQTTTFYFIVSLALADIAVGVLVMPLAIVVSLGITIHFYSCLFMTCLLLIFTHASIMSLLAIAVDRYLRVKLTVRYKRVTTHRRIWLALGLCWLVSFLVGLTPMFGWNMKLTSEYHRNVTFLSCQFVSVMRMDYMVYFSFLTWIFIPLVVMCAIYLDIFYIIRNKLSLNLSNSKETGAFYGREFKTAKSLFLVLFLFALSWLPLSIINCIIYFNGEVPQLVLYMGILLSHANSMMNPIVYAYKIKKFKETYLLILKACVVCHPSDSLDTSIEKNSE
As to the kind of experiment: Displacement of [125I]AB-MECA from human Adenosine A3 receptor expressed in CHO cells. The test is classed as cell-based.

Chain of Adenosine receptor A2a (P29274 whole entry): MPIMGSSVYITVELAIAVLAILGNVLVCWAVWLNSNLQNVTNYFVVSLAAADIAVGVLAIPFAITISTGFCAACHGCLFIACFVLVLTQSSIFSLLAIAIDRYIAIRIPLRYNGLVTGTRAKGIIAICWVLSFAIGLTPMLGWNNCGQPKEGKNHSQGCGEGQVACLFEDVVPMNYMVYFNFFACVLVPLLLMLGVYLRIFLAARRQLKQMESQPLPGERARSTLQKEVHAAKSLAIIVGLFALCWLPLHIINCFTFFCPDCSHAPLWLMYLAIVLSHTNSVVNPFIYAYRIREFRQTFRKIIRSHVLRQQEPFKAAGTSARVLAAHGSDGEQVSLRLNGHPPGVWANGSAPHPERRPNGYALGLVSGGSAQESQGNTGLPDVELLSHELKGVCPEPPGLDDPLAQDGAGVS

For orientation: Ki means the equilibrium dissociation constant of an inhibitor or competing ligand from its target. Higher therefore signals lower affinity. As for `CCNC(=O)[C@H]1OC(n2cnc3c(NCCCCCCNc4ccc([N+](=O)[O-])c5nonc45)ncnc32)[C@H](O)[C@@H]1O` (stereo not given in full), the Ki on Adenosine receptor A1 was greater than 10 µM; at Adenosine receptor A2a it was 6.08 µM; at Adenosine receptor A3, 0.0236 µM.

As for `CCNC(=O)[C@H]1OC(n2cnc3c(NCCCCNc4ccc([N+](=O)[O-])c5nonc45)ncnc32)[C@H](O)[C@@H]1O` (stereo not given in full), the Ki at Adenosine receptor A1 was greater than 10 µM; on Adenosine receptor A2a it was greater than 10 µM; on Adenosine receptor A3, 0.381 µM.

In the case of `CCNC(=O)[C@H]1OC(n2cnc3c(NCCNc4ccc([N+](=O)[O-])c5nonc45)ncnc32)[C@H](O)[C@@H]1O` (stereo not given in full), the results for the Ki on Adenosine receptor A1, on Adenosine receptor A2a and on Adenosine receptor A3 were greater than 10 µM, 6.75 µM and 0.0558 µM, respectively.

With `CCNC(=O)[C@H]1OC(n2cnc3c(NCCCCCCCCNc4ccc([N+](=O)[O-])c5nonc45)ncnc32)[C@H](O)[C@@H]1O` (stereo not given in full), the Ki at Adenosine receptor A1 was 3.48 µM; at Adenosine receptor A2a, 5.1 µM; at Adenosine receptor A3, 0.00744 µM.

On to `CCNC(=O)[C@H]1OC(n2cnc3c(NCCCCCCCCCCNc4ccc([N+](=O)[O-])c5nonc45)ncnc32)[C@H](O)[C@@H]1O` (stereo not given in full), for which the values for the Ki at Adenosine receptor A1, at Adenosine receptor A2a and at Adenosine receptor A3 were 6.35 µM, 6.1 µM and 0.0281 µM, respectively.
